Measurements: ChEMBL document CHEMBL4270537, “Design and biological evaluation of novel triaryl pyrazoline derivatives with dioxane moiety for selective BRAFV600E inhibition” (Eur J Med Chem, 2018)

Legend:
A-375 [1] = assay: Induction of apoptosis in human A375 cells assessed as necrotic cells at 10 uM after 24 hrs by Annexin V-FITC/PI staining based flow cytometry (reference value: 1.61%); format: functional
[2] = Effect on total MEK1/2 protein level in human WM1361 cells after 30 mins by Western blot analysis; format: ADME, cell-based; conditions: 0.5 h
In short: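 Western blot. Cells rinsed in cold PBS, lysed 30 min on ice in RIPA with protease inhibitors (1:100), cleared at 12,000 g, 4 °C. Protein measured by BCA, resolved by SDS-PAGE, transferred to PVDF, blocked in skim milk. Primary antibodies 1:500 overnight at 4 °C; secondary 1:5000 for 1 h at room temperature.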

[3] = tested on: Serine/threonine-protein kinase B-raf (Homo sapiens), P15056 [V600E]; assay: Inhibition of BRAF V600E mutant in human A375 cells assessed as decrease in ERK1/2 phosphorylation after 30 mins by Western blot analysis; format: cell-based
In short: (§1)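 A375 cells treated with compound at 0, 0.05, 0.1 and 0.5 µM, then PBS-rinsed and lysed in RIPA with protease inhibitors on ice for 30 min. Lysate was cleared at 12,000 g, 4 °C, and protein assayed by BCA. Samples run on SDS-PAGE and transferred to PVDF. Membranes were milk-blocked, probed with primary antibody (1:500) overnight at 4 °C, then secondary antibody (1:5000) for 1 h at room temperature.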

[4] = biological target: Mitogen-activated protein kinase 14 (Homo sapiens, UniProt Q16539); assay: Inhibition of N-terminal flag-tagged p38alpha (unknown origin) expressed in baculovirus expression system using MBP as substrate preincubated for 5 mins followed by substrate addition measured after 60 mins in presence of [gamma-32P]ATP by topcount scintillation method
In short: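 Baculovirus-expressed N-terminal FLAG-tagged kinases in 25 mM HEPES pH 7.5, 10 mM Mg acetate, 1 mM DTT, 0.5 µM ATP plus [γ-³²P]ATP, 50 µL. p38α: 100 ng enzyme, MBP substrate. JNK1: 10 ng enzyme, 1 µg c-Jun. Compound and enzyme preincubated 5 min, ATP started the reaction, 60 min at 30 °C. Stopped with 10% TCA, filtered, washed with 3% phosphoric acid, counted by TopCount.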

A-375 [5] = assay: Induction of apoptosis in human A375 cells assessed as late apoptotic cells at 10 uM after 24 hrs by Annexin V-FITC/PI staining based flow cytometry (reference value: 4.26%); format: functional
A-375 [6] = assay: Induction of apoptosis in human A375 cells assessed as viable cells at 2.5 uM after 24 hrs by Annexin V-FITC/PI staining based flow cytometry (reference value: 88.7%); format: functional; conditions: A-375, 24 h, read-out: Activity
A-375 [7] = assay: Induction of apoptosis in human A375 cells assessed as early apoptotic cells at 2 uM after 48 hrs by Annexin V-FITC/PI staining based flow cytometry (reference value: 5.42%); format: functional
In short: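 Apoptosis time course. A375 cells in 24-well plates (about 10⁵/well) at 2 µM for 0, 24, 48 and 72 h. Harvested by trypsin, washed in PBS, stained 15 min at room temperature in the dark with Annexin V-FITC/PI, analysed by flow cytometry.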

A-375 [8] = assay: Antitumor activity against human A375 cells xenografted in nude mouse assessed as decrease in tumor weight at 10 mg/kg, ip administered every second day for 14 days and measured on day 15 relative to control; format: functional
In short: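 A375 cells, 3 × 10⁶ in 0.1 mL cold PBS, injected subcutaneously into right flank of nude mice. Treatment began when tumors reached ~100 mm³; mice randomized, 5 per group. Compound suspended in olive oil, given intraperitoneally every second day for 14 days. Body weight recorded every two days; tumors excised and weighed on day 15.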

A-375 [9] = assay: Induction of apoptosis in human A375 cells assessed as early apoptotic cells at 5 uM after 24 hrs by Annexin V-FITC/PI staining based flow cytometry (reference value: 5.45%); format: functional
A-375 [10] = assay: Cell cycle arrest in human A375 cells assessed as accumulation at G2/M phase at 2.5 uM after 24 hrs by propidium iodide staining based flow cytometry (reference value: 5.1%); format: functional
A-375 [11] = assay: Induction of apoptosis in human A375 cells assessed as late apoptotic cells at 5 uM after 24 hrs by Annexin V-FITC/PI staining based flow cytometry (reference value: 4.26%); format: functional
A-375 [12] = assay: Induction of apoptosis in human A375 cells assessed as early apoptotic cells at 10 uM after 24 hrs by Annexin V-FITC/PI staining based flow cytometry (reference value: 5.45%); format: functional
A-375 [13] = assay: Induction of apoptosis in human A375 cells assessed as viable cells at 5 uM after 24 hrs by Annexin V-FITC/PI staining based flow cytometry (reference value: 88.7%); format: functional; conditions: A-375, 24 h, read-out: Activity
A-375 [14] = assay: Cell cycle arrest in human A375 cells assessed as accumulation at S phase at 20 uM after 24 hrs by propidium iodide staining based flow cytometry (reference value: 21.3%); format: functional
A-375 [15] = assay: Induction of apoptosis in human A375 cells assessed as early apoptotic cells at 20 uM after 24 hrs by Annexin V-FITC/PI staining based flow cytometry (reference value: 5.45%); format: functional
A-375 [16] = assay: Cell cycle arrest in human A375 cells assessed as accumulation at G2/M phase at 5 uM after 24 hrs by propidium iodide staining based flow cytometry (reference value: 5.1%); format: functional
Mus musculus = assay: Toxicity in nude mouse xenografted with human A375 cells assessed as body weight loss at 5 to 10 mg/kg, ip administered every second day for 14 days and measured every 2 days; format: organism-based; conditions: in vivo
In short: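 Nude mice bearing subcutaneous right-flank A375 xenografts (3×10⁶ cells in cold PBS) were randomized into groups of 5 at about 100 mm³. Compounds were suspended in olive oil and given intraperitoneally every second day for 14 days. Body weight was recorded every two days.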

A-375 [17] = assay: Cell cycle arrest in human A375 cells assessed as accumulation at G1 phase at 2 uM after 72 hrs by propidium iodide staining based flow cytometry (reference value: 73.6%); format: functional
A-375 [18] = assay: Antiproliferative activity against human A375 cells after 48 hrs by MTT assay; format: functional; conditions: A-375, 48 h
In short: (§2)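 MTT reduction assay. Cell lines grown to log phase in DMEM with 10% FBS (A375 in DMEM with sodium pyruvate added), seeded at 10⁴ cells/well in 96-well plates. Three replicate wells per concentration, each assay run three times, GI50 averaged.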

[19] = biological target: Serine/threonine-protein kinase B-raf (Mus musculus, UniProt P28028, V600E); assay: Inhibition of mouse full length GST-tagged BRAF V600E mutant using recombinant human full length N-terminal His-tagged MEK1 as substrate preincubated for 1 hr followed by substrate addition measured after 25 mins
A-375 [20] = assay: Cell cycle arrest in human A375 cells assessed as accumulation at G2/M phase at 10 uM after 24 hrs by propidium iodide staining based flow cytometry (reference value: 5.1%); format: functional
A-375 [21] = assay: Cell cycle arrest in human A375 cells assessed as accumulation at S phase at 2 uM after 72 hrs by propidium iodide staining based flow cytometry (reference value: 21.3%); format: functional
[22] = tested on: Serine/threonine-protein kinase B-raf (Homo sapiens), P15056 [V600E]; assay: Inhibition of BRAF V600E mutant in human A375 cells assessed as decrease in MEK1/2 phosphorylation after 30 mins by Western blot analysis; format: cell-based; in short: as §1
WM 266-4 = assay: Antiproliferative activity against human WM266.4 cells after 48 hrs by MTT assay; format: functional; conditions: WM 266-4, 48 h; in short: as §2

Chain of Serine/threonine-protein kinase B-raf (Homo sapiens), P15056 [V600E] (P15056 whole entry V600E): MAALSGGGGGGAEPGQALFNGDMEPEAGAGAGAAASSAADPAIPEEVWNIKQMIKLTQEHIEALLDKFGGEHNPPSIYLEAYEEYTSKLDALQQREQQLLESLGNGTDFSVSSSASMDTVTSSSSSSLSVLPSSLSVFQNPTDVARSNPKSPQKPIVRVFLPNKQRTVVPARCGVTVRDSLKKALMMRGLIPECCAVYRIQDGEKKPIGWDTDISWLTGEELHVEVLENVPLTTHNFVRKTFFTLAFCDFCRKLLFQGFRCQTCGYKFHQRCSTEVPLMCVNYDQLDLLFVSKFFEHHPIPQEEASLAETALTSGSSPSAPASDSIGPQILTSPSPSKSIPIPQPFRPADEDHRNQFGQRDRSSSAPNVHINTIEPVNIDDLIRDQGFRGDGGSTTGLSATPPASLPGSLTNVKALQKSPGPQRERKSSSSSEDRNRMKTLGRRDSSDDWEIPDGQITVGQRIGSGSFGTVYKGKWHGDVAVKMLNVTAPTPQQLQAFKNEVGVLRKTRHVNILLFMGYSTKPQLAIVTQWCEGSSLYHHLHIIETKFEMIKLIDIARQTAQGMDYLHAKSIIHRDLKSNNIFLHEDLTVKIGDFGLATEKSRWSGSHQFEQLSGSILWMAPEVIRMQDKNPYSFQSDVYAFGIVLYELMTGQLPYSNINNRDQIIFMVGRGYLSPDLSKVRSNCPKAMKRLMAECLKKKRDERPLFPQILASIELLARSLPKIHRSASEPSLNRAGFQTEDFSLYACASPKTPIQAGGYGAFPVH
Chain of Serine/threonine-protein kinase B-raf (P28028 whole entry, looked up, stated change not applied): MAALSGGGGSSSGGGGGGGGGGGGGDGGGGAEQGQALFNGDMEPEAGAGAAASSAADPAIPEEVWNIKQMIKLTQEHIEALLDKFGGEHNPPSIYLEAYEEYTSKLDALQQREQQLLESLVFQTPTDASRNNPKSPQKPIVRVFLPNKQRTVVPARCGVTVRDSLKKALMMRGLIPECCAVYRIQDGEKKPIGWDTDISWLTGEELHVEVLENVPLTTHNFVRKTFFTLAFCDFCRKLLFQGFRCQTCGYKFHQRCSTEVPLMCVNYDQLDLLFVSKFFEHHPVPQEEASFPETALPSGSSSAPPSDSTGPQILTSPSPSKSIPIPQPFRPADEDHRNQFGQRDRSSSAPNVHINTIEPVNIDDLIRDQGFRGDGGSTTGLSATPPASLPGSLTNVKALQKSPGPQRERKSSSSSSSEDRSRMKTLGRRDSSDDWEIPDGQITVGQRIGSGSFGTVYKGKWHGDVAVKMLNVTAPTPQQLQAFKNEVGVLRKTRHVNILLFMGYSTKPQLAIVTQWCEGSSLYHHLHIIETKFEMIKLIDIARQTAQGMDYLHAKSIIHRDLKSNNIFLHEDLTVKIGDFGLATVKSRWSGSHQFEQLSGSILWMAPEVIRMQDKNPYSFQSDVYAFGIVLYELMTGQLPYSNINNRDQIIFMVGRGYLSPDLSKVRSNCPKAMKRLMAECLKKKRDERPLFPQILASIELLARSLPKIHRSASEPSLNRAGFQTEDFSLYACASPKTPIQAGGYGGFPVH
Chain of Mitogen-activated protein kinase 14 (Q16539 whole entry): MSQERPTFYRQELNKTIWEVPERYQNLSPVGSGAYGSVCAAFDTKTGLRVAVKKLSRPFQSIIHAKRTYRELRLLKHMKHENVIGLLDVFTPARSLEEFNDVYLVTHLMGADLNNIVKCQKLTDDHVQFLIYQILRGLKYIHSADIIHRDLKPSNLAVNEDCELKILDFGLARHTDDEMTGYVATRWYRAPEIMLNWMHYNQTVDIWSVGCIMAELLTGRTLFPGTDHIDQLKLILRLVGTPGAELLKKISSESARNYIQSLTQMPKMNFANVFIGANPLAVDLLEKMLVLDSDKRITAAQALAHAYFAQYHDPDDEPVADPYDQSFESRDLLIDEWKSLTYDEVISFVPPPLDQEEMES

Question: What does the source list for `COc1cccc(C2=NN(C(=S)Nc3ccccc3)C(c3ccc4c(c3)OCCO4)C2)c1` (centres undefined)?
Answer: Activity (A-375 [1]): 2.6%; Activity [2]: Non-Toxic; inhibition [3]: Dose-dependent effect; IC50 [4]: > 200000 nM; Activity (A-375 [5]): 10.8%; viability at 2.5 µM (A-375 [6]): 74.4%; Activity (A-375 [7]): 17.1%; fold change (FC) (A-375 [8]): 2; Activity (A-375 [9]): 23.4%; Activity (A-375 [10]): 8.2%; Activity (A-375 [11]): 8.1%; Activity (A-375 [12]): 45%; viability at 5 µM (A-375 [13]): 65%; Activity (A-375 [14]): 16.9%; Activity (A-375 [15]): 49.6%; Activity (A-375 [16]): 10.3%; Activity (Mus musculus): Non-Toxic; Activity (A-375 [17]): 35.6%; GI50 (A-375 [18]): 520 nM; IC50 [19]: 60 nM; Activity (A-375 [20]): 18.1%; Activity (A-375 [21]): 27.6%; inhibition [22]: Dose-dependent effect; GI50 (WM 266-4): 1380 nM
